Measurements taken from ChEMBL document CHEMBL4825663 (J Med Chem, 2021).

How the values were obtained:
MDA-MB-231 = test: Antitumor activity against human MDA-MB-231 cells xenografted in athymic nude mouse assessed as reduction in median number of days for tumor to reach two tumor mass doubling at 12 mg/kg, iv administered every other day for 4 doses and monitored for 70 to 82 days (reference value: 13.1 day); assay type: functional; conditions: time 70-82 day
[1] = Drug metabolism in dog plasma assessed as metabolic ratio of 6alpha-hydroxypaclitaxel at 6 mg/kg, po in presence of 3 mg/kg encequidar; assay type: ADME, organism-based, Canis lupus familiaris; conditions: in vivo
[2] = biological target: T1, Broad substrate specificity ATP-binding cassette transporter ABCG2 (Homo sapiens, UniProt Q9UNQ0); test: Inhibition of sulfasalazine-stimulated BCRP ATP ase activity (unknown origin)
T1 sequence (Q9UNQ0 whole entry): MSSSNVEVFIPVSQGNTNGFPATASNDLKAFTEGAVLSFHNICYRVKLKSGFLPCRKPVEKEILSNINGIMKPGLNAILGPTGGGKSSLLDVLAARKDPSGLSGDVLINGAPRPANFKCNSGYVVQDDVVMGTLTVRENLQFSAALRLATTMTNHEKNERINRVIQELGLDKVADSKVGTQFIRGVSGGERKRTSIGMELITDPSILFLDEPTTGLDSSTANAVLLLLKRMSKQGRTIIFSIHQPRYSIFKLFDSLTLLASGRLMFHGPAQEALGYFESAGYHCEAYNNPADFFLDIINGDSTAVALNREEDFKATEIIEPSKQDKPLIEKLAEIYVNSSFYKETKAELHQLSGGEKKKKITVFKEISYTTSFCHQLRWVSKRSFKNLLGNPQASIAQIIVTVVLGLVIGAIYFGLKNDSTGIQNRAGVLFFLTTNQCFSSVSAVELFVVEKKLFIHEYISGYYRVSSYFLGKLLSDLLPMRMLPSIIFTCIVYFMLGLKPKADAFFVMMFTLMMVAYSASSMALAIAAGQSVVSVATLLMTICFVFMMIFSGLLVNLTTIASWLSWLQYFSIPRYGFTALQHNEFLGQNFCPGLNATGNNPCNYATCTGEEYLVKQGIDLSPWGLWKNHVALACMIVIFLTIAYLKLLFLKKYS

[3] = AUClast in Sprague-Dawley rat at 3 mg/kg, iv measured upto 48 hrs by LC-MS/MS analysis; assay type: ADME, organism-based; set-up: route intravenous, dose 3 mg/kg, time <=48; conditions: in vivo
Outline: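 Single dose in male Sprague-Dawley rats and male Beagle dogs (n = 3 per species), given 3 mg/kg IV or 10 mg/kg PO. Plasma was sampled to derive Cmax, Tmax, T1/2 and AUClast by each route. Oral bioavailability (F) was calculated from the PO and IV AUClast.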

[4] = biological target: T2, Solute carrier family 22 member 6 (Homo sapiens, UniProt Q4U2R8); test: Inhibition of human OAT1 assessed as reduction in intracellular probe substrate accumulation upto 100 uM by microplate scintillation counter analysis relative to control; assay type: cell-based
T2 sequence (Q4U2R8 whole entry): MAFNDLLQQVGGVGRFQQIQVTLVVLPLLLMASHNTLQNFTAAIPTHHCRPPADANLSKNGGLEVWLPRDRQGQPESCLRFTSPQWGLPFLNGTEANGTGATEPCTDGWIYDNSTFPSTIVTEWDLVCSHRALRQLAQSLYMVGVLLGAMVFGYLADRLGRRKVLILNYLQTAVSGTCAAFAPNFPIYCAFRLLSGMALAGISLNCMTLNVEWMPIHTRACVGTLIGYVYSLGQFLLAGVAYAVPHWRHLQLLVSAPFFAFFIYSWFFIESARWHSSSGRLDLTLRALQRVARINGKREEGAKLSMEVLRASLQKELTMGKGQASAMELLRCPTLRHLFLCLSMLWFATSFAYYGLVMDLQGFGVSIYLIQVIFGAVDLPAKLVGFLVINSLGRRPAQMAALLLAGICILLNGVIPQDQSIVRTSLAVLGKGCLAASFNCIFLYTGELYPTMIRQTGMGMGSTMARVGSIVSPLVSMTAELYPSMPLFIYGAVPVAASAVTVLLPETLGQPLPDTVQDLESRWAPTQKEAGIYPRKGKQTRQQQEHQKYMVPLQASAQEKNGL
Outline: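 Cellular uptake-inhibition assays used Chinese hamster ovary, HEK293 or MDCKII cells stably expressing the respective human SLC transporter, run alongside the corresponding control cells. Inhibitor was tested at concentrations up to 100 μM.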

Row | SMILES | Time (MDA-MB-231) | Ratio [1] | IC50 [2] | AUC(0-t) at 48 h [3] | inhibition (INH) [4]
1 | CC(=O)O[C@H]1C(=O)[C@@]2(C)[C@H]([C@H](OC(=O)c3ccccc3)[C@]3(O)C[C@H](OC(=O)[C@H](O)[C@@H](NC(=O)c4ccccc4)c4ccccc4)C(C)=C1C3(C)C)[C@]1(OC(C)=O)CO[C@@H]1C[C@@H]2O [PACLITAXEL] | 26.1 days | 0.76 |  |  | 
2 | COc1cc2c(cc1OC)CN(CCc1ccc(-n3nnc(-c4cc(OC)c(OC)cc4NC(=O)c4cc(=O)c5ccccc5o4)n3)cc1)CC2 |  |  | > 3.72 µM | 619 ng·h/mL | < 50%
